Laboratory results taken from ChEMBL document CHEMBL5500326, “Does size matter? - Comparing pyranoses with septanoses as ligands of the bacterial lectin FimH” (Eur J Med Chem, 2024).

Experiments:
[1] = target: Type 1 fimbrin D-mannose specific adhesin (Escherichia coli K-12, UniProt P08191); experiment: (§1) Displacement of fluorescent tracer 3'-chloro-N-(2-(3-(3',6'-dihydroxy-3-oxo-3H-spiro[isobenzofuran-1,9'-xanthen]-5-yl)thioureido)ethyl)-4'-(alpha-D-mannopyranosyloxy)biphenyl-4-carboxamide from Escherichia coli F18 full-length FimH expressed in Escherichia coli HM125 assessed as dissociation constant incubated for 24 hrs by competitive binding based fluorescence polarization assay
Chain of Type 1 fimbrin D-mannose specific adhesin (P08191 whole entry): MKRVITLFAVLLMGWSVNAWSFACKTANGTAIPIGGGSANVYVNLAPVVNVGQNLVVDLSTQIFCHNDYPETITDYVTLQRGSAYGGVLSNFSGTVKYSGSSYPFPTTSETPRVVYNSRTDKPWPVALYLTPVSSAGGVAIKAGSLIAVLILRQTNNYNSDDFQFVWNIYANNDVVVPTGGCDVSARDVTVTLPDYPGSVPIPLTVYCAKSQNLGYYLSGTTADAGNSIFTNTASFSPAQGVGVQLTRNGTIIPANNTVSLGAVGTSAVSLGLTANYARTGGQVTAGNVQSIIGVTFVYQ
Method in brief: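 Competitive FP with full-length FimH at 300 nM and tracer at 500 nM; ligand serially diluted from 5 mM final, or 50 μM for some mannosides, in 20 mM HEPES pH 7.4, 150 mM NaCl, 50 μg/mL BSA, 5% DMSO (10% for poorly soluble ligands, top 500 μM). Read after 24 h, Ex 485/Em 535 nm. KD from competitive binding model fit.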

Escherichia coli = experiment: Ratio of kd for displacement of fluorescent tracer 3'-chloro-N-(2-(3-(3',6'-dihydroxy-3-oxo-3H-spiro[isobenzofuran-1,9'-xanthen]-5-yl)thioureido)ethyl)-4'-(alpha-D-mannopyranosyloxy)biphenyl-4-carboxamide from Escherichia coli F18 full-length FimH expressed in Escherichia coli HM125 to kd for displacement of fluorescent tracer 3'-chloro-N-(2-(3-(3',6'-dihydroxy-3-oxo-3H-spiro[isobenzofuran-1,9'-xanthen]-5-yl)thioureido)ethyl)-4'-(alpha-D-mannopyranosyloxy)biphenyl-4-carboxamide from Escherichia coli F18 FimH lectin domain expressed in Escherichia coli HM125
Method in brief: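 Ratio of FP-derived KD for full-length FimH (300 nM protein, 500 nM tracer, ligand from 5 mM) over KD for lectin domain (50 nM each, ligand from 500 μM). Both in HEPES/NaCl/BSA buffer pH 7.4 with DMSO, 24 h equilibration, Ex 485/Em 535 nm, competitive binding model fit.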

[2] = as §1, with “F18” for “F18 full-length”, “FimH […]” for “FimH”
Method in brief: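 Competitive FP: 50 nM FimH lectin domain and 50 nM mannoside-fluorescein tracer; ligand serially diluted from 500 μM final in 20 mM HEPES pH 7.4, 150 mM NaCl, 50 μg/mL BSA, 5% DMSO (10% for poorly soluble ligands). Read after 24 h equilibration, Ex 485/Em 535 nm. KD from analytical competitive binding model fit.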

[3] = Binding affinity to Escherichia coli F18 FimH lectin domain expressed in Escherichia coli HM125 assessed as dissociation constant by isothermal titration calorimetry
Method in brief: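 ITC at 25 °C; protein dialyzed against 20 mM HEPES, 150 mM NaCl, pH 7.4, ligand dissolved in dialysate, 5% or 10% DMSO. Baselines corrected and peaks integrated, then global nonlinear regression fitting with confidence intervals.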

**Q.** With `OC[C@H]1OC[C@H](OCCCc2ccccc2)[C@@H](O)[C@@H](O)[C@@H]1O` as the compound, how does the Kd ([1]; read-out: Kd) read?
**A.** 125 µM

**Q.** What about the Ratio (Escherichia coli) of the same compound?
**A.** 17.8

**Q.** And the Kd ([2]; read-out: Kd)?
**A.** 7050 nM

**Q.** For `CCCCCCCO[C@H]1CO[C@H](CO)[C@@H](O)[C@H](O)[C@@H]1O`, which Kd ([1]; read-out: Kd) is on record?
**A.** 31.8 µM

**Q.** And the Ratio (Escherichia coli)?
**A.** 16.4

**Q.** And the Kd ([2]; read-out: Kd)?
**A.** 1940 nM

**Q.** Which Kd ([1]; read-out: Kd) does the source give for `N#Cc1ccc(-c2ccc(O[C@H]3CO[C@H](CO)[C@@H](O)[C@H](O)[C@@H]3O)c(Cl)c2)cc1` here?
**A.** 6.99 µM

**Q.** What about the Kd ([2]; read-out: Kd) of the same compound?
**A.** 100 nM

**Q.** What does the source list for `NC(=O)c1ccc(-c2ccc(O[C@H]3O[C@H](CO)[C@@H](O)[C@H](O)[C@@H]3O)c(Cl)c2)cc1`?
**A.** Kd ([1]; read-out: Kd): 0.086 µM; Kd ([2]; read-out: Kd): 0.3 nM

**Q.** Which Kd ([1]; read-out: Kd) does the source give for `N#Cc1ccc(-c2ccc(CO[C@H]3CO[C@H](CO)[C@@H](O)[C@H](O)[C@@H]3O)cc2)cc1` here?
**A.** 63.1 µM

**Q.** And the Ratio (Escherichia coli)?
**A.** 43.8

**Q.** What about the Kd ([2]; read-out: Kd) of the same compound?
**A.** 1440 nM

**Q.** For `N#Cc1ccc(-c2ccc(O[C@H]3O[C@H](CO)[C@@H](O)[C@H](O)[C@@H]3O)c(Cl)c2)cc1`, which Kd ([1]; read-out: Kd) is on record?
**A.** 0.084 µM

**Q.** What about the Kd ([2]; read-out: Kd) of the same compound?
**A.** 0.5 nM

**Q.** Which Kd ([1]; read-out: Kd) does the source give for `NC(=O)c1ccc(-c2ccc(O[C@H]3O[C@H](CO)[C@@H](O)[C@H](O)[C@@H]3O)cc2)cc1` here?
**A.** 0.24 µM

**Q.** For `N#Cc1ccc(-c2ccc(O[C@H]3O[C@H](CO)[C@@H](O)[C@H](O)[C@@H]3O)cc2)cc1`, which Kd ([1]; read-out: Kd) is on record?
**A.** 0.208 µM

**Q.** With `NC(=O)c1ccc(-c2ccc(CO[C@H]3CO[C@H](CO)[C@@H](O)[C@H](O)[C@@H]3O)c(Cl)c2)cc1` as the compound, how does the Kd ([1]; read-out: Kd) read?
**A.** 59.4 µM

**Q.** What about the Ratio (Escherichia coli) of the same compound?
**A.** 37.6

**Q.** What about the Kd ([2]; read-out: Kd) of the same compound?
**A.** 1580 nM

**Q.** With `N#Cc1cccc(-c2ccc(CO[C@H]3CO[C@H](CO)[C@@H](O)[C@H](O)[C@@H]3O)c(Cl)c2)c1` as the compound, how does the Kd ([1]; read-out: Kd) read?
**A.** 35.5 µM

**Q.** What about the Ratio (Escherichia coli) of the same compound?
**A.** 24.7

**Q.** What about the Kd ([2]; read-out: Kd) of the same compound?
**A.** 1440 nM

**Q.** For `OC[C@H]1O[C@H](Oc2ccc(-c3ccccc3)cc2)[C@@H](O)[C@@H](O)[C@@H]1O`, which Kd ([2]; read-out: Kd) is on record?
**A.** 15.1 nM

**Q.** With `OC[C@H]1OC[C@H](OCc2ccc(-c3ccccc3)cc2)[C@@H](O)[C@@H](O)[C@@H]1O` as the compound, how does the Kd ([1]; read-out: Kd) read?
**A.** 110 µM

**Q.** And the Ratio (Escherichia coli)?
**A.** 19.3

**Q.** And the Kd ([2]; read-out: Kd)?
**A.** 5670 nM

**Q.** Which results are given for `NC(=O)c1ccc(-c2ccc(CO[C@H]3CO[C@H](CO)[C@@H](O)[C@H](O)[C@@H]3O)cc2)cc1`?
**A.** Kd ([1]; read-out: Kd): 116 µM; Ratio (Escherichia coli): 42.7; Kd ([2]; read-out: Kd): 2720 nM

**Q.** What does the source list for `NC(=O)c1ccc(-c2ccc(O[C@H]3CO[C@H](CO)[C@@H](O)[C@H](O)[C@@H]3O)c(Cl)c2)cc1`?
**A.** Kd ([1]; read-out: Kd): 7.34 µM; Kd ([2]; read-out: Kd): 120 nM

**Q.** What does the source list for `CCCCCCCO[C@@H]1C[C@@H](O)[C@@H](O)[C@H](O)[C@@H](CO)O1`?
**A.** Kd [1]: Not Active; Kd [2]: Not Active

**Q.** Which results are given for `OC[C@H]1OC[C@H](OCc2ccccc2)[C@@H](O)[C@@H](O)[C@@H]1O`?
**A.** Kd ([1]; read-out: Kd): 417 µM; Ratio (Escherichia coli): 5.2; Kd ([2]; read-out: Kd): 80100 nM

**Q.** Which Kd [3] does the source give for `N#Cc1ccc(-c2ccc(O[C@H]3CO[C@H](CO)[C@@H](O)[C@H](O)[C@@H]3O)cc2)cc1` here?
**A.** 838 nM

**Q.** What about the Kd ([1]; read-out: Kd) of the same compound?
**A.** 42.3 µM

**Q.** What about the Kd ([2]; read-out: Kd) of the same compound?
**A.** 260 nM

**Q.** Which results are given for `OC[C@H]1O[C@H](Oc2ccc(-c3ccccc3)cc2Cl)[C@@H](O)[C@@H](O)[C@@H]1O`?
**A.** Kd ([1]; read-out: Kd): 0.458 µM; Kd ([2]; read-out: Kd): 2.8 nM

**Q.** Which Kd ([1]; read-out: Kd) does the source give for `CCCCCCCO[C@H]1O[C@H](CO)[C@@H](O)[C@H](O)[C@@H]1O` here?
**A.** 3.6 µM

**Q.** What about the Kd ([2]; read-out: Kd) of the same compound?
**A.** 28.3 nM

**Q.** What does the source list for `OC[C@H]1OC[C@H](Oc2ccc(-c3ccccc3)cc2Cl)[C@@H](O)[C@@H](O)[C@@H]1O`?
**A.** Kd ([1]; read-out: Kd): 6.11 µM; Kd ([2]; read-out: Kd): 60 nM

**Q.** For `N#Cc1ccc(-c2ccc(CO[C@H]3CO[C@H](CO)[C@@H](O)[C@H](O)[C@@H]3O)c(Cl)c2)cc1`, which Kd ([1]; read-out: Kd) is on record?
**A.** 37.8 µM

**Q.** What about the Ratio (Escherichia coli) of the same compound?
**A.** 29.1

**Q.** And the Kd ([2]; read-out: Kd)?
**A.** 1300 nM
